The results in this text go back to ChEMBL document CHEMBL4610095, “chiro-Inositol Derivatives from Chisocheton paniculatus Showing Inhibition of Nitric Oxide Production” (J Nat Prod, 2020).

By IC50 is commonly meant the concentration that gives 50% inhibition.

The structures appear in SMILES notation. Where only a bound is given, the exact number is not on record here.

One data set deals with RAW264.7. Description: Antiinflammatory activity in mouse RAW264.7 cells assessed as reduction in LPS-induced NO production incubated for 24 hrs by Griess reagent based assay. It counts as functional, cell-based. Conditions: RAW264.7, 24 h. A digest of the protocol:
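RAW 264.7 cells seeded at 2×10^5 cells/well and held 24 h at 37 °C, 5% CO2. Cells treated with or without compounds at various concentrations plus LPS (1 μg/mL) for 24 h. Nitrite in cell-free supernatant read by Griess reaction (sulfanilamide/phosphoric acid, N-1-naphthylethylenediamine) at 540 nm against a NaNO2 standard curve. L-NMMA served as positive control. IC50 reported.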

Data set [1] is described as follows: Cytotoxicity against mouse RAW264.7 cells assessed as cell viability at 100 ug/ml by MTT assay. The settings on record: read-out: Activity. It counts as cell-based. Summed up:
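Compounds tested at 100 μg/mL on RAW 264.7 cells seeded at 2×10^5 cells/well. Cells were co-stimulated with LPS (1 μg/mL) for 24 h at 37 °C. Viability of the remaining cells after supernatant removal was measured by MTT colorimetric assay.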
(Formazan colour is commonly taken as a measure of viable cells.)

On to `C/C=C(\C)C(=O)O[C@@H]1[C@H](O)[C@@H](OC(=O)C(C)CC)[C@@H](O)[C@H](OC(=O)/C(=C/C)CO)[C@H]1OC(=O)/C(=C/C)CO` (some centres not stated), for which the IC50 in the data set with RAW264.7 came to 20.3 µM. For the same molecule, in data set [1], the viability at 100 ug/ml is above 85%.

With `C/C=C(\C)C(=O)O[C@@H]1[C@H](O)[C@@H](OC(=O)C(C)CC)[C@@H](OC(=O)/C(=C/C)CO)[C@H](O)[C@H]1OC(=O)/C(=C/C)CO` (some centres not stated), the IC50 with RAW264.7 came to 7.1 µM. In data set [1], the viability at 100 ug/ml was above 85%.

With `C/C=C(\CO)C(=O)O[C@H]1[C@H](OC(=O)C(C)CC)[C@H](O)[C@@H](OC(=O)C(C)CC)[C@@H](O)[C@@H]1OC(=O)/C(=C/C)CO` (some centres not stated), the IC50 in the data set with RAW264.7 was 62.9 µM. Besides, the viability at 100 ug/ml in data set [1] was above 85%.

`C/C=C(\CO)C(=O)O[C@@H]1[C@@H](O)[C@H](OC(=O)/C(=C/C)CO)[C@H](OC(=O)C(C)CC)[C@@H](O)[C@H]1OC(=O)C(C)CC` (some centres not stated): the IC50 in the data set with RAW264.7 worked out at 95.6 µM. In addition, the viability at 100 ug/ml in data set [1] was above 85%.

Turning to `C/C=C(\C)C(=O)O[C@@H]1[C@@H](O)[C@@H](OC(=O)C(C)CC)[C@H](OC(=O)/C(=C/C)CO)[C@@H](OC(=O)/C(=C/C)CO)[C@@H]1O` (some centres not stated), the IC50 in the data set on RAW264.7 is 124 µM. The viability at 100 ug/ml in data set [1] is above 85%.

With `C/C=C(\C)C(=O)O[C@@H]1[C@H](O)[C@@H](O)[C@@H](OC(=O)/C(C)=C/C)[C@H](OC(=O)/C(=C/C)CO)[C@H]1OC(=O)/C(=C/C)CO`, in the data set on RAW264.7, the IC50 was found to be 56.7 µM. The viability at 100 ug/ml in data set [1] is above 85%.
